Columns and labels:
Format in all cases: functional
[1] = Hydroxy radical scavenging activity assessed by measuring malondialdehyde produced at 400 ug/kg by thiobarbituric acid method; settings: in the assay text read “400 ug/ml” for “400 ug/kg”
How it was run: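 Non-enzymic hydroxyl-radical generation: deoxyribose 2.8 mM, FeSO4 2 mM, sodium ascorbate 2.0 mM and H2O2 2.8 mM in 50 mM KH2PO4, pH 7.4. Run with or without test compound at […], 37 °C for 90 min. Compared with compound-free reaction by Student's t-test.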

[2] = Superoxide radical scavenging activity assessed by measuring formazone produced at 400 ug/kg; settings: in the assay text read “400 ug/ml” for “400 ug/kg”
How it was run: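 Superoxide generated enzymatically with xanthine ([…]), xanthine oxidase (0.04 U) and nitroblue tetrazolium, in 100 mM phosphate buffer, pH 8.2. Samples were sonicated in buffer and added at […], 37 °C for 30 min. Stopped with 0.5 mL glacial acetic acid; formazan read at 560 nm. Percent inhibition from ε 7.2×10³ M⁻¹cm⁻¹.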

[3] = tested on: Rattus norvegicus; experiment: Decrease in triglyceride level in WR-1339-induced hyperlipidemic rat plasma at 400 mg/kg, po; design: scale not given: the % may be the effect or the level left
How it was run: (§1)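 Male adult Charles Foster rats (200–225 g), six per group. Triton WR-1339 400 mg/kg b.w. ip; treatment suspended in water with 0.2% w/v gum acacia, given po at the same time; diet withdrawn. Vehicle controls were included. After 18 h, under thiopentone anaesthesia, retro-orbital blood was collected into EDTA. Plasma was diluted 1:3 in saline and assayed enzymatically on an autoanalyzer. Percent change vs triton-only group, Student's t-test.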

[4] = tested on: Rattus norvegicus; experiment: Decrease in phospholipid level in WR-1339-induced hyperlipidemic rat plasma at 400 mg/kg, po; design: scale not given: the % may be the effect or the level left; how it was run: as §1
[5] = tested on: Rattus norvegicus; experiment: Decrease in total cholesterol level in WR-1339-induced hyperlipidemic rat plasma at 400 mg/kg, po; design: scale not given: the % may be the effect or the level left; how it was run: as §1
[6] = tested on: Rattus norvegicus; experiment: Decrease in phospholipid level in WR-1339-induced hyperlipidemic rat plasma at 100 mg/kg, po; design: scale not given: the % may be the effect or the level left; how it was run: as §1
[7] = tested on: Rattus norvegicus; experiment: Decrease in total cholesterol level in WR-1339-induced hyperlipidemic rat plasma at 100 mg/kg, po; design: scale not given: the % may be the effect or the level left; how it was run: as §1
[8] = tested on: Rattus norvegicus; experiment: Decrease in triglyceride level in WR-1339-induced hyperlipidemic rat plasma at 100 mg/kg, po; design: scale not given: the % may be the effect or the level left; how it was run: as §1

Structure (SMILES) | Activity [1] [nmol/h] | Activity [2] [nmol/min] | Activity [3] [%] | Activity [4] [%] | Activity [5] [%] | Activity [6] [%] | Activity [7] [%] | Activity [8] [%]
CC(=O)C1=CC[C@H]2[C@@H]3CC=C4C[C@@H](OC(=O)c5ccccc5Cl)CC[C@]4(C)[C@H]3CC[C@]12C | 35.01 | 14.33 | -14 | -17 | -21 |  |  | 
CC(=O)OC[C@H]1O[C@H](OCCO[C@@H]2C[C@H]3[C@@H]4CC=C5C[C@@H](O)CC[C@]5(C)[C@H]4CC[C@]3(C)[C@H]2C(C)=O)[C@@H](OC(C)=O)[C@@H](OC(C)=O)[C@@H]1OC(C)=O | 35.05 | 13.22 |  |  |  |  |  | 
CC(=O)OCCO[C@@H]1C[C@H]2[C@@H]3CC=C4C[C@@H](OC(C)=O)CC[C@]4(C)[C@H]3CC[C@]2(C)[C@H]1C(C)=O | 41.5 | 21.5 | -16 | -13 | -13 |  |  | 
C[C@H](O)[C@H]1[C@H](OCCO)C[C@H]2[C@@H]3CC=C4C[C@@H](O)CC[C@]4(C)[C@H]3CC[C@]12C | 31.09 | 9.33 | -26 | -25 | -23 |  |  | 
CC(=O)OCCO[C@@H]1C[C@H]2[C@@H]3CC=C4C[C@@H](OC(C)=O)CC[C@]4(C)[C@H]3CC[C@]2(C)[C@H]1[C@H](C)OC(C)=O | 33.9 | 12.63 | -13 | -14 | -18 |  |  | 
C/C(=N\OCCCCCBr)C1=CC[C@H]2[C@@H]3CC=C4C[C@@H](O)CC[C@]4(C)[C@H]3CC[C@]12C | 38.52 | 15.33 | -5 | -5 | -4 |  |  | 
CC(=O)C1=CC[C@H]2[C@@H]3CC=C4C[C@@H](OC(=O)c5ccc(Cl)cc5)CC[C@]4(C)[C@H]3CC[C@]12C | 27.16 | 11.1 | -25 | -27 | -27 |  |  | 
CC(=O)O[C@@H]1[C@@H](OC(C)=O)[C@H](C)O[C@@H](OCCO[C@@H]2C[C@H]3[C@@H]4CC=C5C[C@@H](O)CC[C@]5(C)[C@H]4CC[C@]3(C)[C@H]2C(C)=O)[C@@H]1OC(C)=O | 39.02 | 12.8 |  |  |  |  |  | 
CC(=O)[C@H]1[C@H](OCCO)C[C@H]2[C@@H]3CC=C4C[C@@H](O)CC[C@]4(C)[C@H]3CC[C@@]21C | 36.12 | 7.83 | -11 | -8 | -13 |  |  | 
Cc1ccc(C)c(OCCCC(C)(C)C(=O)O)c1 [GEMFIBROZIL] |  |  |  |  |  | -36 | -37 | -32

— ChEMBL document CHEMBL1148693, “Expeditious and convenient synthesis of pregnanes and its glycosides as potential anti-dyslipidemic and anti-oxidant agents” (2007)
